Active and inactive are the calls of the source. The rule behind the calls is not given here.
System: NCI-H1650
Assay: Cytotoxicity against human NCI-H1650 cells assessed as growth inhibition after 48 hrs by MTT assay
Assay type: functional
Outline: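 H1650 cells were exposed to drug for 48 h at five concentrations bracketing 1–40 μM in 10 μM steps, with MTT read-out. GI50 is given only where the data form a sigmoidal dose response.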

Compound	GI50	GI50 (NCI-H1650, 48 h)
O=S(=O)(c1ccc(OC(F)(F)F)cc1)N1CCCCC1CCN1c2ccccc2Sc2ccc(Cl)cc21 (stereo not drawn)	inactive	
O=S(=O)(NCCN1c2ccccc2CCc2ccc(Cl)cc21)c1ccc(Cl)cc1		19.1 µM
N#Cc1ccc(S(=O)(=O)NCCCN2c3ccccc3CCc3ccc(Cl)cc32)cc1		20 µM
O=S(=O)(c1ccc(OC(F)(F)F)cc1)N1CCC(=C2c3ccccc3CCc3ccccc32)CC1	inactive	
O=S(=O)(N[C@@H]1CCC[C@@H](N2c3ccccc3CCc3ccccc32)C1)c1ccc(OC(F)(F)F)cc1		18 µM
CCN(CC)C(C)CN1c2ccccc2Sc2ccccc21 (stereo not drawn) [ETHOPROPAZINE]		> 40 µM
O=S(=O)(NCCCN1c2ccccc2CCc2ncccc21)c1ccc(Cl)cc1		30 µM
O=S(=O)(NCCCN1c2ccccc2CCc2ccc(Cl)cc21)c1cnc(Cl)c(Br)c1		> 40 µM

Source: ChEMBL document CHEMBL3611968, “Reengineered tricyclic anti-cancer agents” (Bioorg Med Chem, 2015)
